Reference: ChEMBL document CHEMBL2062435, “Synthesis and in vitro antibacterial activity of gemifloxacin derivatives containing a substituted benzyloxime moiety” (2012)

Columns and labels:
Format in all cases: functional
Enterococcus faecium [1] = experiment: Ratio of levofloxacin MIC to compound MIC for Enterococcus faecium 10-9 after 18-24 hrs by two-fold serial dilution method
[2] = test system: Staphylococcus epidermidis; experiment: Antimicrobial activity against extended spectrum beta-lactamases-producing methicillin-sensitive Staphylococcus epidermidis 10-15 after 18-24 hrs by two-fold serial dilution method
Summary of the method: (§1)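 Agar-medium twofold serial dilution against Gram-positive and Gram-negative strains; MIC taken as the lowest compound concentration giving complete inhibition of bacterial growth after incubation at 35 °C for 18-24 h.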

Enterococcus faecium [3] = experiment: Ratio of gemifloxacin MIC to compound MIC for Enterococcus faecium 10-9 after 18-24 hrs by two-fold serial dilution method
Enterococcus faecium [4] = experiment: Antimicrobial activity against Enterococcus faecium 10-5 after 18-24 hrs by two-fold serial dilution method; summary of the method: as §1
Enterococcus faecium [5] = experiment: Ratio of gemifloxacin MIC to compound MIC for Enterococcus faecium 10-5 after 18-24 hrs by two-fold serial dilution method
[6] = test system: Staphylococcus epidermidis; experiment: Ratio of gemifloxacin MIC to compound MIC for extended spectrum beta-lactamases-producing methicillin-sensitive Staphylococcus epidermidis 10-15 after 18-24 hrs by two-fold serial dilution method
Pseudomonas aeruginosa [7] = experiment: Antimicrobial activity against extended spectrum beta-lactamases-producing Pseudomonas aeruginosa 10-9 after 18-24 hrs by two-fold serial dilution method; summary of the method: as §1
[8] = test system: Staphylococcus epidermidis; experiment: Ratio of levofloxacin MIC to compound MIC for extended spectrum beta-lactamases-producing methicillin-sensitive Staphylococcus epidermidis 10-15 after 18-24 hrs by two-fold serial dilution method
Summary of the method: (§2)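 MICs were determined by the standard twofold serial dilution method on agar media against the test strains, with levofloxacin run as a reference. MIC is the lowest concentration giving complete inhibition of bacterial growth after 18–24 h incubation at 35 °C. The ratio is levofloxacin MIC divided by test-compound MIC.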

Klebsiella pneumoniae [9] = experiment: Antimicrobial activity against extended spectrum beta-lactamases-producing Klebsiella pneumoniae 10-3 after 18-24 hrs by two-fold serial dilution method; summary of the method: as §1
[10] = test system: Staphylococcus epidermidis; experiment: Antimicrobial activity against methicillin-resistant Staphylococcus epidermidis clinical isolate after 18-24 hrs by two-fold serial dilution method
Klebsiella pneumoniae [11] = experiment: Antimicrobial activity against Klebsiella pneumoniae 10-2 after 18-24 hrs by two-fold serial dilution method; summary of the method: as §1
Staphylococcus aureus [12] = experiment: Antimicrobial activity against extended spectrum beta-lactamases-producing methicillin-resistant Staphylococcus aureus 10-15 after 18-24 hrs by two-fold serial dilution method
Summary of the method: (§3)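 Agar twofold serial dilution MIC against clinical isolates. MIC was taken as the lowest concentration giving complete inhibition of bacterial growth after incubation at 35 °C for 18-24 h.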

Streptococcus pneumoniae [13] = experiment: Ratio of gemifloxacin MIC to compound MIC for extended spectrum beta-lactamases-producing Streptococcus pneumoniae 10-1 after 18-24 hrs by two-fold serial dilution method
Escherichia coli [14] = experiment: Antimicrobial activity against extended spectrum beta-lactamases-producing Escherichia coli 10-2 after 18-24 hrs by two-fold serial dilution method; summary of the method: as §1
Staphylococcus aureus [15] = experiment: Ratio of gemifloxacin MIC to compound MIC for extended spectrum beta-lactamases-producing methicillin-sensitive Staphylococcus aureus 10-13 after 18-24 hrs by two-fold serial dilution method
[16] = test system: Staphylococcus epidermidis; experiment: Antimicrobial activity against extended spectrum beta-lactamases-producing methicillin-resistant Staphylococcus epidermidis 10-10 after 18-24 hrs by two-fold serial dilution method; summary of the method: as §3
Enterococcus faecalis [17] = experiment: Ratio of gemifloxacin MIC to compound MIC for Enterococcus faecalis 10-7 after 18-24 hrs by two-fold serial dilution method
Staphylococcus aureus [18] = experiment: Ratio of levofloxacin MIC to compound MIC for Staphylococcus aureus ATCC […] after 18-24 hrs by two-fold serial dilution method
Staphylococcus aureus [19] = experiment: Antimicrobial activity against Staphylococcus aureus ATCC […] after 18-24 hrs by two-fold serial dilution method; summary of the method: as §1
Enterococcus faecium [20] = experiment: Ratio of levofloxacin MIC to compound MIC for Enterococcus faecium 10-5 after 18-24 hrs by two-fold serial dilution method
Enterococcus faecalis [21] = experiment: Ratio of levofloxacin MIC to compound MIC for Enterococcus faecalis 10-5 after 18-24 hrs by two-fold serial dilution method
[22] = test system: Staphylococcus epidermidis; experiment: Ratio of gemifloxacin MIC to compound MIC for extended spectrum beta-lactamases-producing methicillin-sensitive Staphylococcus epidermidis 10-13 after 18-24 hrs by two-fold serial dilution method
Staphylococcus aureus [23] = experiment: Antimicrobial activity against extended spectrum beta-lactamases-producing methicillin-sensitive Staphylococcus aureus 10-14 after 18-24 hrs by two-fold serial dilution method; summary of the method: as §1
[24] = test system: Staphylococcus epidermidis; experiment: Antimicrobial activity against extended spectrum beta-lactamases-producing methicillin-resistant Staphylococcus epidermidis 10-13 after 18-24 hrs by two-fold serial dilution method; summary of the method: as §3
[25] = test system: Staphylococcus epidermidis; experiment: Ratio of levofloxacin MIC to compound MIC for extended spectrum beta-lactamases-producing methicillin-sensitive Staphylococcus epidermidis 10-13 after 18-24 hrs by two-fold serial dilution method; summary of the method: as §2
[26] = test system: Staphylococcus epidermidis; experiment: Ratio of gemifloxacin MIC to compound MIC for extended spectrum beta-lactamases-producing methicillin-sensitive Staphylococcus epidermidis 10-11 after 18-24 hrs by two-fold serial dilution method
Klebsiella pneumoniae [27] = experiment: Antimicrobial activity against Klebsiella pneumoniae 10-3 after 18-24 hrs by two-fold serial dilution method; summary of the method: as §1
Streptococcus pneumoniae [28] = experiment: Antimicrobial activity against extended spectrum beta-lactamases-producing Streptococcus pneumoniae 10-4 after 18-24 hrs by two-fold serial dilution method; summary of the method: as §1
[29] = test system: Staphylococcus epidermidis; experiment: Ratio of levofloxacin MIC to compound MIC for extended spectrum beta-lactamases-producing methicillin-sensitive Staphylococcus epidermidis 10-11 after 18-24 hrs by two-fold serial dilution method; summary of the method: as §2
Enterococcus faecalis [30] = experiment: Antimicrobial activity against Enterococcus faecalis 10-6 after 18-24 hrs by two-fold serial dilution method; summary of the method: as §1
Enterococcus faecalis [31] = experiment: Ratio of levofloxacin MIC to compound MIC for Enterococcus faecalis 10-7 after 18-24 hrs by two-fold serial dilution method
Staphylococcus aureus [32] = experiment: Antimicrobial activity against extended spectrum beta-lactamases-producing methicillin-resistant Staphylococcus aureus 10-11 after 18-24 hrs by two-fold serial dilution method; summary of the method: as §3
Pseudomonas aeruginosa [33] = experiment: Antimicrobial activity against extended spectrum beta-lactamases-producing Pseudomonas aeruginosa 10-18 after 18-24 hrs by two-fold serial dilution method; summary of the method: as §1
[34] = test system: Staphylococcus epidermidis; experiment: Antimicrobial activity against extended spectrum beta-lactamases-producing methicillin-sensitive Staphylococcus epidermidis 10-13 after 18-24 hrs by two-fold serial dilution method; summary of the method: as §1
Streptococcus pneumoniae [35] = experiment: Ratio of levofloxacin MIC to compound MIC for extended spectrum beta-lactamases-producing Streptococcus pneumoniae 10-4 after 18-24 hrs by two-fold serial dilution method; summary of the method: as §2
Klebsiella pneumoniae [36] = experiment: Antimicrobial activity against extended spectrum beta-lactamases-producing Klebsiella pneumoniae 10-1 after 18-24 hrs by two-fold serial dilution method; summary of the method: as §1
Pseudomonas aeruginosa [37] = experiment: Antimicrobial activity against extended spectrum beta-lactamases-producing Pseudomonas aeruginosa 10-5 after 18-24 hrs by two-fold serial dilution method; summary of the method: as §1
Enterococcus faecalis [38] = experiment: Ratio of gemifloxacin MIC to compound MIC for Enterococcus faecalis 10-5 after 18-24 hrs by two-fold serial dilution method
Enterococcus faecalis [39] = experiment: Antimicrobial activity against Enterococcus faecalis 10-7 after 18-24 hrs by two-fold serial dilution method; summary of the method: as §1
Escherichia coli [40] = experiment: Antimicrobial activity against Escherichia coli 10-3 after 18-24 hrs by two-fold serial dilution method; summary of the method: as §1
Staphylococcus aureus [41] = experiment: Ratio of gemifloxacin MIC to compound MIC for extended spectrum beta-lactamases-producing methicillin-sensitive Staphylococcus aureus 10-14 after 18-24 hrs by two-fold serial dilution method

COc1ccc(OC)c(CO/N=C2\CN(c3nc4c(cc3F)c(=O)c(C(=O)O)cn4C3CC3)CC2CN)c1.CS(=O)(=O)O (racemic)
Ratio (Enterococcus faecium [1]): 8
MIC [2]: 4 µg/mL
Ratio (Enterococcus faecium [3]): 2
MIC (Enterococcus faecium [4]): 4 µg/mL
Ratio (Enterococcus faecium [5]): 2
Ratio [6]: 2
MIC (Pseudomonas aeruginosa [7]): > 128 µg/mL
Ratio [8]: 8
MIC (Klebsiella pneumoniae [9]): > 128 µg/mL
MIC50 [10]: 0.25 µg/mL
MIC90 [10]: 4 µg/mL
MIC (Klebsiella pneumoniae [11]): > 128 µg/mL
MIC (Staphylococcus aureus [12]): 0.125 µg/mL
Ratio (Streptococcus pneumoniae [13]): 2
MIC (Escherichia coli [14]): > 128 µg/mL
Ratio (Staphylococcus aureus [15]): 2
MIC [16]: 0.25 µg/mL
Ratio (Enterococcus faecalis [17]): 2
Ratio (Staphylococcus aureus [18]): 8
MIC (Staphylococcus aureus [19]): < 0.008 µg/mL
Ratio (Enterococcus faecium [20]): 8
Ratio (Enterococcus faecalis [21]): 8
Ratio [22]: 2
MIC (Staphylococcus aureus [23]): 0.03 µg/mL
MIC [24]: 0.25 µg/mL
Ratio [25]: 8
Ratio [26]: 2
MIC (Klebsiella pneumoniae [27]): > 128 µg/mL
MIC (Streptococcus pneumoniae [28]): 0.015 µg/mL
Ratio [29]: 8
MIC (Enterococcus faecalis [30]): 4 µg/mL
Ratio (Enterococcus faecalis [31]): 8
MIC (Staphylococcus aureus [32]): 1 µg/mL
MIC (Pseudomonas aeruginosa [33]): > 128 µg/mL
MIC [34]: 0.03 µg/mL
Ratio (Streptococcus pneumoniae [35]): 8
MIC (Klebsiella pneumoniae [36]): > 128 µg/mL
MIC (Pseudomonas aeruginosa [37]): > 128 µg/mL
Ratio (Enterococcus faecalis [38]): 2
MIC (Enterococcus faecalis [39]): 0.25 µg/mL
MIC (Escherichia coli [40]): > 128 µg/mL
Ratio (Staphylococcus aureus [41]): 2
